ChEMBL document CHEMBL4118188, “A small diversity library of α-methyl amide analogs of sulindac for probing anticancer structure-activity relationships” (Bioorg Med Chem Lett, 2018)

How the values were obtained:
[1] = tested on: MDA-MB-231; assay: Growth inhibition of human MDA-MB-231 cells measured after 96 hrs by Celltiter-Glo reagent based assay; format: functional; conditions: MDA-MB-231, 96 h
[2] = tested on: 697; assay: Growth inhibition of human 697 cells after 72 hrs by CellTiter-Glo reagent based assay; format: functional, cell-based
In short: (§1)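 Cell line sources: Raji is a Burkitt's lymphoma line (FAB L3); Jurkat E6-1 is an acute T-cell leukemia line; REH is a patient-derived precursor B-cell ALL line expressing only wild-type MLL and wild-type AF4; 697 was established from bone marrow of children with relapsed ALL; CPC300 derives from a mouse model of choroid plexus carcinoma.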

[3] = tested on: REH; assay: Growth inhibition of human REH cells measured after 72 hrs by CellTiter-Glo reagent based assay; format: functional, cell-based; in short: as §1
[4] = Growth inhibition of mouse CPC300 cells measured after 72 hrs by Celltiter-Glo reagent based assay; format: functional; in short: as §1
[5] = tested on: HT-29; assay: Growth inhibition of human HT-29 cells measured after 72 hrs by Celltiter-Glo reagent based assay; format: functional; conditions: HT-29, 72 h
[6] = Growth inhibition of human NALM16 cells measured after 72 hrs by Celltiter-Glo reagent based assay; format: functional
[7] = tested on: Raji; assay: Growth inhibition of human Raji cells measured after 72 hrs by Celltiter-Glo reagent based assay; format: functional, cell-based; in short: as §1
[8] = tested on: Jurkat E6.1; assay: Growth inhibition of human Jurkat E6-1 cells measured after 72 hrs by Celltiter-Glo reagent based assay; format: functional, cell-based; in short: as §1
[9] = tested on: BJ; assay: Growth inhibition of human BJ cells after 72 hrs by CellTiter-Glo reagent based assay; format: cell-based
[10] = tested on: PC-3; assay: Growth inhibition of human PC3 cells measured after 72 hrs by Celltiter-Glo reagent based assay; format: functional; conditions: PC-3, 72 h
[11] = Homo sapiens, NALM16, 72 h, read-out: EC50
[12] = Homo sapiens, 697, 72 h, read-out: EC50
[13] = Homo sapiens, REH, 72 h, read-out: EC50
[14] = Homo sapiens, Raji, 72 h, read-out: EC50
[15] = Homo sapiens, Jurkat E6.1, 72 h, read-out: EC50

EC50 ([7]; raji) | EC50 ([8]; jurkat e6.1) | EC50 [7, 14] [µM] | EC50 [8, 15] [µM] | SMILES | CC50 [1] [µM] | EC50 [2]; 697 | EC50 ([3]; reh) | EC50 [4] | CC50 [5] [µM] | EC50 [6, 11] [µM] | EC50 [9] [µM] | CC50 [10] [µM] | EC50 [2, 12] [µM] | EC50 [3, 13] [µM] | EC50 [6]
 |  | 13 | 7.7 | COc1cc(/C=C2/C(C)=C(C(C)C(=O)NCc3ccccc3)c3cc(F)ccc32)cc(OC)c1OC (stereo not given) | 3.81 |  |  | Not Active | 2.77 | 8 | > 7.57 | 4.92 | 6.1 | 7 | 
Not Active | Not Active |  |  | CSc1ccc(/C=C2/C(C)=C(C(C)C(=O)N(CCCNC(C)C)C(C)C)c3cc(F)ccc32)cc1 (stereo not given) | 2.91 | Not Active | Not Active | Not Active | 1.26 | 1.5 | > 7.57 | 3.18 |  |  | 
Not Active | Not Active |  |  | CSc1ccc(/C=C2/C(C)=C(C(C)C(=O)N3CCN(c4ccncc4)CC3)c3cc(F)ccc32)cc1 (stereo not given) | 3.95 |  | Not Active | Not Active | 2.2 |  | > 7.57 | 4.68 | 76 |  | Not Active
Not Active | Not Active |  |  | CSc1ccc(/C=C2/C(C)=C(C(C)C(=O)N3CCN(CCN(C)C)CC3)c3cc(F)ccc32)cc1 (stereo not given) | 3.77 | Not Active | Not Active | Not Active | 2.02 | 2.1 | > 7.57 | 5.98 |  |  | 
Not Active | Not Active |  |  | CCN(CC)CCNC(=O)C(C)C1=C(C)/C(=C/c2ccc(SC)cc2)c2ccc(F)cc21 (stereo not given) | 5.38 | Not Active |  | Not Active | 2.03 |  | > 7.57 | 6.21 |  | 14 | Not Active
Not Active | Not Active |  |  | CCN(CC)CCCNC(=O)C(C)C1=C(C)/C(=C/c2ccc(SC)cc2)c2ccc(F)cc21 (stereo not given) | 4.23 | Not Active | Not Active | Not Active | 2.17 |  | > 7.57 | 6.13 |  |  | Not Active

The next lines start with the molecule.

SMILES | EC50 ([7]; raji) | EC50 ([8]; jurkat e6.1) | EC50 [7, 14] [µM] | EC50 [8, 15] [µM] | CC50 [1] [µM] | EC50 [2]; 697 | EC50 ([3]; reh) | EC50 [4] | CC50 [5] [µM] | EC50 [6, 11] [µM] | EC50 [9] [µM] | CC50 [10] [µM] | EC50 [2, 12] [µM] | EC50 [3, 13] [µM] | EC50 [6]
CSc1ccc(/C=C2/C(C)=C(C(C)C(=O)NCCN(C)C)c3cc(F)ccc32)cc1 (stereo not given) | Not Active | Not Active |  |  | 3.88 | Not Active | Not Active | Not Active | 1.8 | 76 | > 7.57 | 5.07 |  |  | 
CSc1ccc(/C=C2/C(C)=C(C(C)C(=O)N(C)CCCN(C)C)c3cc(F)ccc32)cc1 (stereo not given) | Not Active | Not Active |  |  | 4.11 | Not Active |  | Not Active | 2.12 |  | > 7.57 | 5.5 |  | 38 | Not Active
CSc1ccc(/C=C2/C(C)=C(C(C)C(=O)NCCN3CCNCC3)c3cc(F)ccc32)cc1 (stereo not given) |  | Not Active | 45 |  | 5.32 | Not Active |  | Not Active | 2.22 |  | > 7.57 | 5.91 |  | 26 | Not Active
CCN(CCN(C)C)C(=O)C(C)C1=C(C)/C(=C/c2ccc(SC)cc2)c2ccc(F)cc21 (stereo not given) |  | Not Active | < 0.00038 |  | 3.18 | Not Active |  | Not Active | 1.13 |  | > 7.57 | 3.54 |  | 10 | Not Active
CSc1ccc(/C=C2/C(C)=C(C(C)C(=O)NCCN3CCCC3)c3cc(F)ccc32)cc1 (stereo not given) | Not Active |  |  | 76 | 5 |  |  | Not Active | 2.03 |  | > 7.57 | 5.68 | 76 | 76 | Not Active
CSc1ccc(/C=C2/C(C)=C(C(C)C(=O)N(CCNC(C)C)C(C)C)c3cc(F)ccc32)cc1 (stereo not given) | Not Active | Not Active |  |  | 3.83 | Not Active | Not Active | Not Active | 1.5 |  | > 7.57 | 3.91 |  |  | Not Active
